Measured values of several laboratories.
Lines come from different studies, so protocols differ.

SMILES | target or system | assay | test system | conditions | quantity | value
O=C1C(NCCc2ccc(O)cc2)=CC2=NCCc3c[nH]c1c32 | Babesia divergens | parasite growth, SYBR Green | – | 60 h, blood stage | IC50 | 404 nM
N#Cc1ccc(Oc2ccc(C(=O)C(Cl)Cl)cc2[N+](=O)[O-])cc1 | NCI-H1299 | cell growth or viability, MTT | – | 2.5 µM | inhibition | 96.2%
N#Cc1c(-c2ccc(Cl)cc2Cl)c(C(N)=S)c(N)n(N)c1=O | Enterobacter cloacae | microbial growth, well diffusion | ATCC23355 | 500 µg/mL | inhibition zone | 18 mm
CN(Cc1ccc(C2(C(F)(F)F)CC2)cc1)Cc1cccc2ccccc12 | Trichophyton mentagrophytes | microbial growth, disc diffusion | ATCC18748 | 0.512 µg/mL, 72 h | inhibition zone | ≥ 55 mm
O=C1CC[C@@H](COc2ccc(C(=O)C(Cl)Cl)cc2[N+](=O)[O-])N1 | NCI-H1299 | cell growth or viability, MTT | – | 2.5 µM | inhibition | 94.7%
C=CC(=O)NC1CCN(c2ncc3ncnc(Nc4ccc(Oc5ccc6c(c5)ncn6C)c(C)c4)c3n2)CC1 | COR-L279 | cell growth or viability | – | – | EC50 | 7.54 nM
CC#CCOc1ccc(/C=C/c2cc(OC)cc(OC)c2-c2cnnn2C(=O)NCCc2ccccc2)cc1 | RAW264.7 | NO release, inhibitor, Griess | – | 10 µM, LPS-stimulated | inhibition | 82.3%
COc1cccc2c1C(=O)c1c(O)c3c(c(O)c1C2=O)C[C@@](O)(C(=O)CO)C[C@@H]3O[C@H]1C[C@H](N)[C@H](O)[C@H](C)O1 | NCI-H1299 | cell growth or viability, MTT | – | 2.5 µM | inhibition | 95.7%
CCCOc1ccc(/C=C/c2cc(OC)cc(OC)c2-c2cnnn2C(=O)NCCc2ccccc2)cc1 | RAW264.7 | NO release, inhibitor, Griess | – | 10 µM, LPS-stimulated | inhibition | 69.3%
CN(Cc1ccc(C(C)(C)C)cc1)Cc1cccc2ccccc12 | Trichophyton mentagrophytes | microbial growth, disc diffusion | ATCC18748 | 0.004 µg/mL, 72 h | inhibition zone | 34 mm
CC#CCOc1ccc(/C=C/c2cc(OC)cc(OC)c2-c2cnnn2C(=O)NC(C)C)cc1 | RAW264.7 | NO release, inhibitor, Griess | – | 10 µM, LPS-stimulated | inhibition | 78.7%
O=C(c1ccc(Oc2ccc(OCc3ccccc3)cc2)c([N+](=O)[O-])c1)C(Cl)Cl | NCI-H1299 | cell growth or viability, MTT | – | 2.5 µM | inhibition | 86.4%
